Laboratory results taken from ChEMBL document CHEMBL3046350, “Design, synthesis and herbicidal activity of new iron chelating motifs for HPPD-inhibitors” (Bioorg Med Chem, 2009).

Key:
Echinochloa crus-galli = assay: Herbicidal activity against Echinochloa crus-galli (barnyard grass) assessed as reduction in plant growth measured 21 days after compound post-emergence spray application; assay type: functional
Summary of the method: (§1)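 GR50 = rate giving 50% growth reduction, scored 21 days after postemergence spray. Application rates are expressed in kg/ha.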

Abutilon theophrasti = assay: Herbicidal activity against Abutilon theophrasti (velvetleaf) assessed as reduction in plant growth measured 21 days after compound post-emergence spray application; assay type: functional; summary of the method: as §1
[1] = target: T1, 4-hydroxyphenylpyruvate dioxygenase (Arabidopsis thaliana, UniProt P93836); assay: Inhibition of Arabidopsis thaliana 4-hydroxyphenylpyruvate dioxygenase
T1 sequence (P93836 whole entry): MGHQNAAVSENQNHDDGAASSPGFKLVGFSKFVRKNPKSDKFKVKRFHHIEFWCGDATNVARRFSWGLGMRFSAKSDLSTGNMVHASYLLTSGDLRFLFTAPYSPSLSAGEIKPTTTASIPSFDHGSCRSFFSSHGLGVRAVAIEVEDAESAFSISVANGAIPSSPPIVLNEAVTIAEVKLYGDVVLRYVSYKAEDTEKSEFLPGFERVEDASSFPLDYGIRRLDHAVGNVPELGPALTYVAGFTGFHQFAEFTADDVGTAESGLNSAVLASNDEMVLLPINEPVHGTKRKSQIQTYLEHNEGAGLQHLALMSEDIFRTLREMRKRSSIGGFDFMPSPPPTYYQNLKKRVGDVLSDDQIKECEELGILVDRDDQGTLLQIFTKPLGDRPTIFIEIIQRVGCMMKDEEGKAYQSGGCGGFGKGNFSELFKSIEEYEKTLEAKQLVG
Summary of the method: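 Recombinant Arabidopsis thaliana HPPD enzyme, assayed by a previously published method.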

Chenopodium album = assay: Herbicidal activity against Chenopodium album assessed as reduction in plant growth measured 21 days after compound post-emergence spray application; assay type: functional; summary of the method: as §1
Centaurea cyanus = assay: Herbicidal activity against Centaurea cyanus assessed as reduction in plant growth measured 21 days after compound post-emergence spray application; assay type: functional
Setaria italica = assay: Herbicidal activity against Setaria italica assessed as reduction in plant growth measured 21 days after compound post-emergence spray application; assay type: functional

## Cc1nc(C)n(O)c1C(=O)c1ccc(S(C)(=O)=O)c(C2=NOCC2)c1Cl
Echinochloa crus-galli
  GR50: 2 kg/ha
Abutilon theophrasti
  GR50: >3 kg/ha
[1]
  IC50: 0.036 µM
Chenopodium album
  GR50: 0.3 kg/ha

## CCOc1c(S(=O)(=O)CC)ccc(C(=O)/C(=N\O)C(C)=O)c1Cl
Echinochloa crus-galli
  GR50: >3 kg/ha
[1]
  IC50: 20 µM
Centaurea cyanus
  GR50: >3 kg/ha
Setaria italica
  GR50: >3 kg/ha

## COc1c(S(C)(=O)=O)ccc(C(=O)/C(=N\O)C(C)=O)c1C
Echinochloa crus-galli
  GR50: >3 kg/ha
[1]
  IC50: > 20 µM
Centaurea cyanus
  GR50: >3 kg/ha
Setaria italica
  GR50: >3 kg/ha

## CSc1ccc(C(=O)/C(=N\O)C(C)=O)c(C)c1Cl
Echinochloa crus-galli
  GR50: >3 kg/ha
[1]
  IC50: > 20 µM
Centaurea cyanus
  GR50: >3 kg/ha
Setaria italica
  GR50: >3 kg/ha

## CC(=O)/C(=N/O)C(=O)c1ccc(S(C)(=O)=O)c(C2=NOCC2)c1Cl
Echinochloa crus-galli
  GR50: 2.5 kg/ha
[1]
  IC50: 13 µM
Centaurea cyanus
  GR50: >3 kg/ha
Setaria italica
  GR50: >3 kg/ha

## CCOc1c(S(=O)(=O)CC)ccc(C(=O)c2c(C)ncn2O)c1Cl
Echinochloa crus-galli
  GR50: >0.5 kg/ha
Abutilon theophrasti
  GR50: >0.5 kg/ha
[1]
  IC50: 20 µM
Chenopodium album
  GR50: 0.4 kg/ha

## CCOc1c(S(=O)(=O)CC)ccc(C(=O)c2c(C)nc(C)n2O)c1Cl
Echinochloa crus-galli
  GR50: 0.5 kg/ha
Abutilon theophrasti
  GR50: 0.1 kg/ha
[1]
  IC50: 0.048 µM
Chenopodium album
  GR50: 0.05 kg/ha

## CCOc1c(S(=O)(=O)CC)ccc(C(=O)c2c(C)nc(CC)n2O)c1Cl
Echinochloa crus-galli
  GR50: >0.5 kg/ha
Abutilon theophrasti
  GR50: >0.5 kg/ha
[1]
  IC50: 0.071 µM
Chenopodium album
  GR50: 0.2 kg/ha

## CCOc1c(S(=O)(=O)CC)ccc(C(=O)c2c(C)nc(C(C)C)n2O)c1Cl
Echinochloa crus-galli
  GR50: >3 kg/ha
Abutilon theophrasti
  GR50: >3 kg/ha
[1]
  IC50: 0.043 µM
Chenopodium album
  GR50: 1.5 kg/ha

## CCOc1c(S(=O)(=O)CC)ccc(C(=O)c2c(C)nc(-c3cccs3)n2O)c1Cl
Echinochloa crus-galli
  GR50: >3 kg/ha
Abutilon theophrasti
  GR50: >3 kg/ha
[1]
  IC50: > 20 µM
Chenopodium album
  GR50: >3 kg/ha

## CCOc1c(S(=O)(=O)CC)ccc(C(=O)c2c(C)nc(-c3cccn3C)n2O)c1Cl
Echinochloa crus-galli
  GR50: >3 kg/ha
Abutilon theophrasti
  GR50: >3 kg/ha
[1]
  IC50: > 20 µM
Chenopodium album
  GR50: >3 kg/ha

## CCOc1c(S(=O)(=O)CC)ccc(C(=O)c2c(C)nc(-c3ccccc3)n2O)c1Cl
Echinochloa crus-galli
  GR50: >0.5 kg/ha
Abutilon theophrasti
  GR50: >0.5 kg/ha
[1]
  IC50: > 20 µM
Chenopodium album
  GR50: >0.5 kg/ha

## CCOc1c(S(=O)(=O)CC)ccc(C(=O)c2c(C)nc(-c3ccc(Cl)cc3Cl)n2O)c1Cl
Echinochloa crus-galli
  GR50: >0.5 kg/ha
Abutilon theophrasti
  GR50: >0.5 kg/ha
[1]
  IC50: > 20 µM
Chenopodium album
  GR50: >0.5 kg/ha

## CCOc1c(S(=O)(=O)CC)ccc(C(=O)c2c(C)[n+]([O-])c(C)n2O)c1Cl
Echinochloa crus-galli
  GR50: >3 kg/ha
Abutilon theophrasti
  GR50: >3 kg/ha
[1]
  IC50: 0.19 µM
Chenopodium album
  GR50: >3 kg/ha

## COc1c(S(C)(=O)=O)ccc(C(=O)c2c(C)nc(C)n2O)c1C
Echinochloa crus-galli
  GR50: >1 kg/ha
Abutilon theophrasti
  GR50: 0.7 kg/ha
[1]
  IC50: 18 µM
Chenopodium album
  GR50: 0.06 kg/ha

## CSc1ccc(C(=O)c2c(C)nc(C)n2O)c(C)c1Cl
Echinochloa crus-galli
  GR50: >0.5 kg/ha
Abutilon theophrasti
  GR50: >0.5 kg/ha
[1]
  IC50: > 20 µM
Chenopodium album
  GR50: >0.5 kg/ha

## Cc1nc(C)n(O)c1C(=O)c1ccc(S(C)(=O)=O)cc1Cl
Echinochloa crus-galli
  GR50: >0.5 kg/ha
Abutilon theophrasti
  GR50: >0.5 kg/ha
[1]
  IC50: > 20 µM
Chenopodium album
  GR50: >0.5 kg/ha

## Cc1nc(C)n(O)c1C(=O)c1ccc(S(C)(=O)=O)c2ncccc12
Echinochloa crus-galli
  GR50: >1 kg/ha
Abutilon theophrasti
  GR50: >1 kg/ha
[1]
  IC50: > 20 µM
Chenopodium album
  GR50: >1 kg/ha

## Cc1cc(C)c(C(=O)c2c(C)nc(C)n2O)c(C)c1
Echinochloa crus-galli
  GR50: >3 kg/ha
Abutilon theophrasti
  GR50: >3 kg/ha
[1]
  IC50: > 20 µM
Chenopodium album
  GR50: >3 kg/ha

## Cc1[nH]n(C)c(=O)c1C(=O)c1ccc(S(C)(=O)=O)c(C2=NOCC2)c1Cl
Echinochloa crus-galli
  GR50: <0.01 kg/ha
Abutilon theophrasti
  GR50: <0.01 kg/ha
[1]
  IC50: 0.19 µM
Chenopodium album
  GR50: <0.01 kg/ha
